High-throughput results (PubChem BioAssay)
In the library only some 2.4% were active in any assay of this set; here they are far more common.
SF-1 act = SF-1 (human) activation. Q13285. CHO-K1 Gal4-SF-1 LBD luciferase reporter; % increase over DMSO SF-1-specific signal. activation, % at 10 µM. 1.9% of 65,000 active. AID 522;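 active means activation above the mean activation of all tested compounds plus 3 SD, cut at about 50% in these data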
Target sequence (Q13285 whole entry, looked up, the tested form may be a part): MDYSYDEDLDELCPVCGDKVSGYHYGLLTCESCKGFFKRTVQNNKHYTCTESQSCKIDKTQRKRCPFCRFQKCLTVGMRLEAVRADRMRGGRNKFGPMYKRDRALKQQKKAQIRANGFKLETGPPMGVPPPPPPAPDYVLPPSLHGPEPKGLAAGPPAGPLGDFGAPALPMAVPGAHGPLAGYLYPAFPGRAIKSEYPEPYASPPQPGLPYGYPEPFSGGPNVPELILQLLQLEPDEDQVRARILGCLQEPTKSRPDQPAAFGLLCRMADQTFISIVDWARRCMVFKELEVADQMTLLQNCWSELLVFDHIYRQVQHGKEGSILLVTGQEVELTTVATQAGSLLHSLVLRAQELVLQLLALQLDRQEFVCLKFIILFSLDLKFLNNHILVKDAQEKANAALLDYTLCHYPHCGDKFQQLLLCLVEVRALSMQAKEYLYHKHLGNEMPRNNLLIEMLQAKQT
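System: CHO-K1 cells with Gal4–hSF-1 LBD chimera plus Gal4-driven luciferase; quantity: 4,000 CHO-K1 cells per well; compound: one dose, 10 µM compound, 1% DMSO; times: 20 h compound treatment, 37 °C; measured by: SteadyLite luciferase luminescence; read-out: percent activation versus DMSO; benchmarks: DMSO and mock-transfected background; replicates: one test per compound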
RORa activator = activates the human nuclear receptor RORA; CHO-K1 Gal4-RORA LBD luciferase reporter, luminescence; percent increase over mock-subtracted basal signal; P35398; activation, % at 10 µM; 1.5% of 65,000 active;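 active means activation above the mean of all tested compounds plus 3 SD, cut at about 49% in these data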
AP ELISA ortho = orthogonal test for alternative complement pathway inhibitors; Human serum alternative complement pathway, LPS-coated ELISA, C3 deposition; tested in compound mixtures; inhibition, % at 5 µM; 0.08% of 62,000 active;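 active means inhibition above 30% in each of the two pooled mixtures holding the compound, so the lower value exceeds 30%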
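Assay system: human serum alternative complement pathway, C3 deposition on LPS-coated wells; Dosing: 5 µM per compound in ten-compound mixtures; Detection: Anti-C3 ELISA, OD 450 nm; Buffer or medium: Mg2+-EGTA GVB++ buffer containing human serum at 1:15 dilution; Timing: 1 h at 37 °C; Replication: two different pools per compound.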
MMP13 inh = inhibitors of human MMP13 | MMP-13 fTHP FRET cleavage, Mca fluorescence | P45452 | inhibition, % at 4 µM | 0.07% of 65,000 active;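 active means inhibition above the mean of compound-free control plate wells plus 3 SD, cut at about 14% in these data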
E coli RNAP = blocks E. coli RNA polymerase transcription; inhibition, %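 (tested at 10 µM)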; 0.2% of 62,000 active; P0A8V2; fluorescence transcription assay; in the data active means inhibition above about 20%
HePTP inhibitor = human HePTP phosphatase inhibition. recombinant HePTP phosphatase activity, OD absorbance. 0.64% of 110,000 active. inhibition, % at 20 µM; in the data active means inhibition above about 50%
A number is an active result.

For c1coc(-c2nc(-c3ccco3)c(-c3ccco3)nc2-c2ccco2)c1 the results were SF-1 act inactive, RORa activator inactive, AP ELISA ortho inactive, MMP13 inh inactive and E coli RNAP 23.
`NC1=NC(=O)/C(=C\c2ccc(-c3ccc([N+](=O)[O-])cc3)o2)S1` gave HePTP inhibitor 64.
`CCOC(=O)c1ccc(N2C(=O)c3n[nH]c(C)c3C2c2ccco2)cc1` (configuration not stated) gave SF-1 act inactive, RORa activator inactive, AP ELISA ortho inactive, MMP13 inh inactive, E coli RNAP inactive and HePTP inhibitor inactive.
For c1csc(-c2nc3ccccc3[nH]2)c1 the results were SF-1 act 94, RORa activator inactive, AP ELISA ortho inactive, MMP13 inh inactive, E coli RNAP inactive and HePTP inhibitor inactive.
Screening O=C(c1ccc(N2CCN(C(=O)c3ccc(F)cc3)CC2)cc1)c1cccc(F)c1 returned HePTP inhibitor inactive.
`Cc1c(C(=O)NC2CCSC2=O)cccc1[N+](=O)[O-]` (configuration not stated) gave HePTP inhibitor 55.
Screening O=C(Nc1ccncc1)c1ccc(NC(=O)c2ccco2)cc1 returned HePTP inhibitor inactive.
O=C(Nc1ccc2oc(-c3cccc4ccccc34)nc2c1)c1ccc([N+](=O)[O-])cc1 was read as HePTP inhibitor inactive.
Screening O=C(O)c1ccc2c(c1)C(=O)N(c1ccc(-c3nc4cc(N5C(=O)c6ccc(C(=O)O)cc6C5=O)ccc4[nH]3)cc1)C2=O returned HePTP inhibitor 101.
Screening c1ccc(-c2cnc(CSc3nnc4ccccn34)o2)cc1 returned SF-1 act 71, RORa activator inactive, AP ELISA ortho inactive, MMP13 inh inactive, E coli RNAP inactive and HePTP inhibitor inactive.
For Nc1nc(-c2ccco2)c(-c2ccco2)s1 the results were SF-1 act inactive, RORa activator inactive, AP ELISA ortho inactive, MMP13 inh inactive, E coli RNAP inactive and HePTP inhibitor inactive.
Screening O=C(Nc1ccc(Nc2ccccc2)cc1)c1ccco1 returned SF-1 act 87, RORa activator 60, AP ELISA ortho inactive, MMP13 inh inactive and HePTP inhibitor inactive.
`COc1ccccc1CNC(=O)C1CC(=O)N(c2ccc(C)cc2)C1` (configuration not stated) gave HePTP inhibitor inactive.
For CC1=NN(c2ccc(C(=O)O)cc2)C(=O)/C1=C\c1ccc(-c2cccc(C(=O)O)c2)o1 the results were HePTP inhibitor 101.
Screening CCOC(=O)c1cnc(SCC(=O)N2CCN(c3ccccc3)CC2)nc1N returned SF-1 act inactive, RORa activator inactive, AP ELISA ortho inactive, MMP13 inh inactive, E coli RNAP inactive and HePTP inhibitor inactive.
CCN1C(=O)/C(=C2\C=Cc3ccccc3N2CC)OC1=S was read as SF-1 act inactive, RORa activator inactive, AP ELISA ortho inactive, MMP13 inh inactive, E coli RNAP inactive and HePTP inhibitor inactive.
`CCOC(=O)c1ccc(N2NC(=O)/C(=C/c3cccc(OC)c3O)C2=O)cc1` gave HePTP inhibitor 55.
O=C(Nc1ccc2c(c1)CCC2)c1cnccn1 was read as SF-1 act 55, RORa activator inactive, AP ELISA ortho inactive, MMP13 inh inactive, E coli RNAP inactive and HePTP inhibitor inactive.
`Cc1ccc(-c2csc(NC(=O)C(F)(F)F)n2)cc1C` gave HePTP inhibitor inactive.
`COc1c(C)cccc1C(=O)Nc1ccc(N2CCN(S(C)(=O)=O)CC2)cc1` gave SF-1 act 107, RORa activator inactive, AP ELISA ortho inactive, MMP13 inh inactive, E coli RNAP inactive and HePTP inhibitor inactive.
For CC1=NN(c2nc(-c3cc4ccccc4[nH]3)cs2)C(=O)C1C (configuration not stated) the results were HePTP inhibitor inactive.
CCOC(=O)C1=C(O)/C(=C/c2ccc(O)cc2)SC1=Nc1ccc(Cl)cc1 was read as HePTP inhibitor inactive.
Screening O=C(Nc1nc2c(Cl)cccc2s1)c1ccc(Br)o1 returned SF-1 act inactive, RORa activator inactive, AP ELISA ortho inactive, MMP13 inh inactive, E coli RNAP inactive and HePTP inhibitor inactive.
CCOC(=O)c1c(CC(C)C)csc1NC(=O)C1CC1 was read as HePTP inhibitor inactive.
`COc1cc(OC)c(-c2nc(-c3ccccc3)c(-c3ccc([N+](=O)[O-])cc3)[nH]2)cc1OC` gave HePTP inhibitor inactive.
For COC(=O)c1cccc(-c2ccc(/C=C3\C(=O)N(c4cccc(C(=O)O)c4)N=C3C)o2)c1 the results were HePTP inhibitor 102.
`O=C(NC1CCCCC1)c1cc(-c2ccco2)on1` gave SF-1 act 58, RORa activator inactive, AP ELISA ortho inactive, MMP13 inh inactive, E coli RNAP inactive and HePTP inhibitor inactive.
C=CCOC(=O)c1sc(NC(=O)c2ccco2)nc1C was read as SF-1 act 93, RORa activator 53, AP ELISA ortho inactive, MMP13 inh inactive, E coli RNAP inactive and HePTP inhibitor inactive.
CCSc1nnc(Nc2ccccc2)s1 was read as SF-1 act 54, RORa activator inactive, AP ELISA ortho inactive, MMP13 inh inactive, E coli RNAP inactive and HePTP inhibitor inactive.
Screening N#Cc1cccc(NC(=O)Nc2cccs2)c1 returned SF-1 act inactive, RORa activator inactive, AP ELISA ortho inactive, MMP13 inh inactive, E coli RNAP inactive and HePTP inhibitor inactive.
Screening COc1cc(/C=N/Nc2ccc3ccccc3n2)c([N+](=O)[O-])cc1OC returned HePTP inhibitor inactive.
`O=C(Cn1c2ccccc2c(=O)c2ccccc21)N/N=C/c1cc(Cl)cc(Cl)c1O` gave HePTP inhibitor inactive.
CN(C)c1ccc(C(=O)N2CCN(c3ccc(F)cc3)CC2)cc1 was read as HePTP inhibitor inactive.
`Cc1ccccc1-c1nc(-c2cccnc2)no1` gave SF-1 act 67, RORa activator inactive, AP ELISA ortho inactive, MMP13 inh inactive, E coli RNAP inactive and HePTP inhibitor inactive.
For COc1c(C)cc(Br)cc1C(=O)Nc1ccc(N2CCN(S(C)(=O)=O)CC2)cc1 the results were SF-1 act inactive, RORa activator inactive, AP ELISA ortho inactive, MMP13 inh inactive, E coli RNAP inactive and HePTP inhibitor inactive.
For Cc1ccc2cc(CCNC(=O)c3ccco3)c(=O)[nH]c2c1C the results were SF-1 act 63, RORa activator 51, AP ELISA ortho inactive, MMP13 inh inactive, E coli RNAP inactive and HePTP inhibitor inactive.
For CCSc1nnc(NC(=O)CSc2ccccc2)s1 the results were HePTP inhibitor inactive.
Screening C=C(C)CNC(=S)Nc1ccccn1 returned HePTP inhibitor 103.
For CCCC1=NN2C(=N)/C(=C/c3ccc(-c4ccc([N+](=O)[O-])cc4Br)o3)C(=O)N=C2S1 the results were HePTP inhibitor 76.
O=C(Nc1ccccc1I)C1CC(=O)N(c2ccc(Br)cc2)C1 (configuration not stated) was read as HePTP inhibitor inactive.
